Test [1] is described as follows: Inhibitory effect on the proliferation of human T-lymphoblast molt/4F cells. It is filed as functional. An outline of the steps: (§1)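 7.5 × 10^4 cells in growth medium were exposed in microplate wells to a range of compound concentrations. Proliferation ran 72 h at 37 °C under humidified, CO2-controlled conditions, followed by Coulter counter cell counts. IC50 is the compound concentration giving 50% inhibition of proliferation.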

Test [2] concerns L1210. Briefly: Inhibitory effect on the proliferation of murine leukemia L1210 cells. It is filed as functional, cell-based. To be noted: Mus musculus. An outline of the steps:
(§2)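 5 × 10^4 cells were suspended in growth medium in microplate wells with varying concentrations of compound. They grew for 48 h at 37 °C in a humidified CO2-controlled atmosphere and were then counted in a Coulter counter. IC50 is the concentration inhibiting cell proliferation by 50%.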

A short description of test [3]: Inhibitory effect on the proliferation of murine mammary carcinoma FM3A cells. Type of test: functional, cell-based. The conditions noted are these: Mus musculus. An outline of the steps:
as §2

In test [4] the test system is MT4. Briefly: Inhibitory effect on the proliferation of human T-lymphocyte MT-4 cells. It is filed as functional, cell-based. A digest of the protocol:
(§3)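 MT-4 cells (7.5 × 10^4 per well) in growth medium were incubated with graded compound concentrations for 120 h at 37 °C in a humidified CO2 atmosphere. Cell viability was assessed by trypan blue dye exclusion. IC50 is the concentration required for 50% inhibition of proliferation.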

Test [5] relates to Raji. In words: Inhibitory effect on the proliferation of human B-lymphoblast Raji cells. Type of test: functional, cell-based. An outline of the steps: as §1
In test [6] the test system is Raji. Briefly: Inhibitory effect on the proliferation of human B-lymphoblast Raji cells. Type of test: functional, cell-based. A digest of the protocol:
as §1

A short description of test [7]: Inhibitory effect on the proliferation of T-lymphoblast molt/4F cells. The conditions noted are these: Homo sapiens. Type of test: functional. A digest of the protocol: as §1
In test [8] the test system is MT4. Briefly: Inhibitory effect on the proliferation of human T-lymphocyte MT-4 cells. Type of test: functional, cell-based. An outline of the steps: as §3
Test [9] concerns L1210. In words: Inhibitory effect on the proliferation of murine leukemia L1210 cells. Type of test: functional, cell-based. To be noted: Mus musculus. An outline of the steps: as §2

Converted amounts (≈) assume the structure as drawn.

`C/C(=C\COc1c(Cl)cccc1Cl)CC/C=C(\C)C1CC(=O)C(C)(C)O1` (stereo not given): the IC50 in test [1] stood at 50.5 µg/mL (≈ 127 µM); in [2], 58 µg/mL (≈ 146 µM); in test [3], 51.2 µg/mL (≈ 129 µM); in test [4], 32.5 µg/mL (≈ 81.8 µM); in test [5], 59.9 µg/mL (≈ 151 µM).
`C/C(=C\COc1c(Cl)cccc1Cl)CC/C=C(\C)C1=CC(=O)C(C)(C)O1`: the IC50 in [1] worked out at 27.4 µg/mL (≈ 69.3 µM); in test [2], 30.7 µg/mL (≈ 77.7 µM); in test [3], 35.3 µg/mL (≈ 89.3 µM); in test [4], 15.5 µg/mL (≈ 39.2 µM); in test [6], 26.2 µg/mL (≈ 66.3 µM).
`C/C(=C\COc1ccc2ccc(=O)oc2c1)CC/C=C(\C)C1CC(=O)C(C)(C)O1` (stereo not given): the IC50 turned out to be 24.2 µg/mL (≈ 61 µM) in test [7]; 42.9 µg/mL (≈ 108 µM) in test [8]; 64.5 µg/mL (≈ 163 µM) in [9]; 54.2 µg/mL (≈ 137 µM) in [3]; 50.7 µg/mL (≈ 128 µM) in test [5].
For `C/C(=C\COc1ccc2ccccc2c1)CC/C=C(\C)C1=CC(=O)C(C)(C)O1`, the IC50 in test [1] turned out to be 51.6 µg/mL (≈ 137 µM); in test [8], 38.6 µg/mL (≈ 103 µM); in test [9] it was 47.4 µg/mL (≈ 126 µM); in [3] it was 56.4 µg/mL (≈ 150 µM); in test [5] it was 63.2 µg/mL (≈ 168 µM).
For `C/C(=C\COc1ccccc1)CC/C=C(\C)C1CC(=O)C(C)(C)O1` (stereo not given), the IC50 turned out to be 27.6 µg/mL (≈ 84 µM) in [1]; 64 µg/mL (≈ 195 µM) in [2]; 59 µg/mL (≈ 180 µM) in [3]; 43.1 µg/mL (≈ 131 µM) in [4]; 50.7 µg/mL (≈ 154 µM) in [6].
Regarding `C/C(=C\COc1ccccc1)CC/C=C(\C)C1=CC(=O)C(C)(C)O1`, the IC50 in test [1] amounted to 35.2 µg/mL (≈ 108 µM); in test [9] it was 38.7 µg/mL (≈ 119 µM); in test [3], 44.2 µg/mL (≈ 135 µM); in test [4], 29.4 µg/mL (≈ 90.1 µM); in test [5] it was 40.3 µg/mL (≈ 123 µM).
For the compound `COc1ccc(OC/C=C(\C)CC/C=C(\C)C2=CC(=O)C(C)(C)O2)cc1`, the IC50 was 38.6 µg/mL (≈ 108 µM) in test [1]; 40.2 µg/mL (≈ 113 µM) in [2]; 43.8 µg/mL (≈ 123 µM) in [3]; 33.9 µg/mL (≈ 95.1 µM) in [4]; 43 µg/mL (≈ 121 µM) in [6].
In the case of `C/C(=C\COc1ccc2ccc(=O)oc2c1)C1CC(=O)C(C)(C)O1` (stereo not given), the IC50 in [7] is 97.5 µg/mL (≈ 297 µM); in test [8] it was 107 µg/mL (≈ 326 µM); in test [9] it was 211 µg/mL (≈ 643 µM); in [3], 215 µg/mL (≈ 655 µM); in [5] it was 226 µg/mL (≈ 688 µM).
As for `COc1cccc(OC/C=C(\C)CC/C=C(\C)C2CC(=O)C(C)(C)O2)c1` (stereo not given), the IC50 in test [1] came out at 33.8 µg/mL (≈ 94.3 µM); in test [2] it was 66.5 µg/mL (≈ 186 µM); in test [3], 68.7 µg/mL (≈ 192 µM); in test [4] it was 51.5 µg/mL (≈ 144 µM); in test [6] it was 50 µg/mL (≈ 139 µM).
Turning to `C/C(=C\COc1ccc2ccccc2c1)CC/C=C(\C)C1CC(=O)C(C)(C)O1` (stereo not given), the IC50 in [1] is 26.9 µg/mL (≈ 71.1 µM); in [8], 48.8 µg/mL (≈ 129 µM); in test [9], 24.9 µg/mL (≈ 65.8 µM); in test [3], 38.4 µg/mL (≈ 101 µM); in test [5] it was 47.9 µg/mL (≈ 127 µM).
Consider `COc1cccc(OC/C=C(\C)CC/C=C(\C)C2=CC(=O)C(C)(C)O2)c1`, for which the IC50 stood at 35.9 µg/mL (≈ 101 µM) in [1]; 36.3 µg/mL (≈ 102 µM) in test [2]; 45.9 µg/mL (≈ 129 µM) in test [3]; 34 µg/mL (≈ 95.4 µM) in test [4]; 45.8 µg/mL (≈ 128 µM) in [6].
In the case of `C/C(=C\COc1ccc2ccc(=O)oc2c1)CC/C=C(\C)C1=CC(=O)C(C)(C)O1`, the IC50 turned out to be 28.5 µg/mL (≈ 72.2 µM) in test [7]; 15.6 µg/mL (≈ 39.5 µM) in test [8]; 39.7 µg/mL (≈ 101 µM) in [9]; 53.7 µg/mL (≈ 136 µM) in test [3]; 25.2 µg/mL (≈ 63.9 µM) in test [5].
The corresponding values for `C/C(=C\COc1ccc2ccc(=O)oc2c1)C1=CC(=O)C(C)(C)O1` [GEIPARVARIN] are 7.92 µg/mL (≈ 24.3 µM), 1.64 µg/mL (≈ 5.03 µM), 5.31 µg/mL (≈ 16.3 µM), 7.87 µg/mL (≈ 24.1 µM) and 8.25 µg/mL (≈ 25.3 µM).

These data come from ChEMBL document CHEMBL1126046, “Geiparvarin analogues. 3. Synthesis and cytostatic activity of 3(2H)-furanone and 4,5-dihydro-3(2H)-furanone congeners of geiparvarin, containing a geraniol-like fragment in the side chain” (J Med Chem, 1992).
